Assay results taken from the EternaBench riboswitch data.

System: MS2 coat protein
Assay: apparent Kd, MS2 coat protein; higher = weaker binding; RNA-MaP array; FMN 200 µM where present
How it was run: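 Stalled E. coli RNA polymerase produced the designs on Illumina sequencing-chip clusters. SNAP-549-labelled MS2 coat protein was added from 0.7 or 1.5 nM, doubling to 3 µM, without and then with constant ligand, in 100 mM Tris-HCl pH 7.5, 80 mM KCl, 4 mM MgCl2, BSA, DTT, yeast tRNA and Tween-20. The apparent Kd is the median of filtered per-cluster fits of green signal normalised to red-channel RNA signal and control-cluster median Fmax.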

[1] = designed as: ON switch for flavin mononucleotide, no ligand
[2] = ligand present: flavin mononucleotide, designed as: ON switch for flavin mononucleotide
[3] = designed as: OFF switch for flavin mononucleotide, no ligand
[4] = ligand present: flavin mononucleotide, designed as: OFF switch for flavin mononucleotide

Row | Sequence | apparent Kd [1] [nM] | apparent Kd [2] [nM] | apparent Kd [3] [nM] | apparent Kd [4] [nM]
1 | UACGCCAGUGAGAAGGCAUGUUCACAUGAGGAUCACCCAUGUAUACUCAUGAGGAUAUCAAAUGCGGACCAAAAUAAAAUUUGA | 313 | 22.2 | – | –
2 | AAGAACGCAGGAUAUAUUAAGGGACAAAGAAGGAAGAAUAAACAUGAGGAUCACCCAUGUAGAAGGGCGAAGAA | – | – | 60.5 | 58
3 | CACUGCAAUGUAGGAUAUCGACUGGAAUACAGUCGAGAAGGACAUGAGGAUCACCCAUGUACUAUGAGUGAAUAAUAAGCAGUG | – | – | 88.9 | 834
4 | ACAUAAAUUCGAGGAUAUCGGUGAAAUAAUCUACGAGAAGGCGAUAAUGGUUAUAGACUUAUAGACAUGAGGAUCACCCAUGUA | 26.2 | 25.6 | – | –
5 | AGUGACGAUACAGGAUAUGCUGGACUUUGUCCAGCAGAAGGGUAUUAACAUGAGGAUCACCCAUGUUUCGUCACCAAAUUUAAU | 39.5 | 8.22 | – | –
6 | GUCAGCUGGUGAGGAUAUACAACACUGCUUCGGCAGUGUAUUAAGAUCACAUGAGGAUCACCCAUGUAGAAGGCACGAGCUGAU | – | – | 13.1 | 207
7 | AUUUGAAUCGUAGGAUAUCGCUUAAAUUUACCACGAGAAGGACGAACAUGAGGAUCACCCAUGUAUCAUGGUGUAGAUAAUUUG | – | – | 68.2 | 249
8 | AGGAUAAGAAGAACUAUCCAUUGUACAGAAGGCCAACAUGAGGAUCACCCAUGUAAGAAAAGGAUGGAGGAUAUGUAUAGGGCC | 37.3 | 19.8 | – | –
9 | AGUUCCUCCGCAGGAUAUGUGCUCUUUAUCACAUGAGGAUCACCCAUGUCAGCCUAAACGGCGAGACAGAAGGGUGGUGGUGCC | 172 | 177 | – | –
10 | UACUGGUGUGAGAAGGGACAUAUCUCCAUGAGGGCAGGGCGAUUAGAGAAGUCAGGAUAUCACAUGAGGAUCACCCAUGUGACA | – | – | 8.14 | 8.51
11 | UCGUCCACGGAGAAGGGCACAUGAGGAUCACCCAUGUGGGCUUGGUGGUGGUGGUGUUAAAAUGUGUAGGAUAUCCAGGGCCGU | – | – | 19.5 | 20.6
12 | GUCCGGCGUGUAGGAUAUGGAUCCGAUUAGGAUCCAGAAGGACAUGAGGAUCACCCAUGUACAUGUAAACAGUCAUCACCGGAA | – | – | 9.2 | 57.7
13 | AUUUAUCUAGGAUAUACAUGAGGAUCACCCAUGUUGAAGCGUAGGUACCUUUCCGAAUGUAGAAGGAGAGCACC | – | – | 19.9 | 22.2
14 | AAGCGAGGGACAGGAUAUGCGGCAAAACUCGCCGCAGAAGGGUCGACAUGAGGAUCACCCAUGUCCUUACGCUCCAAGUAGAGG | 213 | 359 | – | –
15 | GGUGCGUGUGUGAGGAUAUGCUGGUCCUUGGCUCGGCAGAAGGCACAUGAGGAUCACCCAUGUGGUGUCGUGCC | – | – | 22.8 | 49.8
16 | ACAUGAGGAUCACCCAUGUAGAGUGAAGAAGGUAGAUACUUGUGACUCUCCCAUGUACAUAGGACUGAGGAUAUUCUAAUAAUU | 24.2 | 20.9 | – | –
17 | UAGUAGAUCCGAGGAUAUACAAUCCGGAAACGGUACAUGAGGAUCACCCAUGUAGAAGGCGGAUCUACAGGUACUAAAGUACCU | – | – | 5.12 | 7.93
18 | GCGUCAGGAGGAUAUACAUGAGGAUCACCCAUGUAACACGGGAUAGUAGUAUAGUAGAGUAGAAGGCCUAUAGU | – | – | 37.5 | 46
19 | GUCAGCUCGUGAGGAUAUACAUGUGCUGGAGACAGCACUAAUUAAUUCACAUGAGGAUCACCCAUGUAGAAGGCACGAGCUGAU | – | – | 16.2 | 19.6
20 | UGUUGUAUUACAGGAUAUCUAGUAUUUUUAUGUAGAGAAGGGUAUUCACAUGAGGAUCACCCAUGUAUAUACGAGGAAGUUGUG | 39.7 | 43.2 | – | –
21 | UGGUACAUGGGAGGAUAUCAUGUAGACACAUGAGGAUCACCCAUGUCGAUGGAGACAUCGGAGAUUGAGAAGGCCCAUGUACCU | 226 | 8.3 | – | –
22 | UUUGUUGUUGUGAGGAUAUACUGUUUGUUUUGUUUGUAGAAGGUACAUGAGGAUCACCCAUGUUGGUUGUUUUU | – | – | 26.4 | 25.1
23 | CGUUAAUAUCGAGGAUAUGUCUAGACACAUGAGGAUCACCCAUGUAUGUGUAUAGAAGGCGAUAUUAACAGCAUGUUACAUGCA | 43 | 15.6 | – | –
24 | GGUACUCAAAGAGUACUUGGUCGAACAUGAGGAUCACCCAUGUAGGAUAUACGAAGCAAGAAGUAGUAGAAGGACGUGUGCAGC | – | – | 12.4 | 12.1

Row | Sequence | apparent Kd [1] [nM] | apparent Kd [2] [nM] | apparent Kd [3] [nM] | apparent Kd [4] [nM]
25 | ACCUUCAAAGGAUAUGCGACUGGACGCCUUGCCAUGUAUAGACAUGAGGAUCACCCAUGUAGAAGGUUGGAGGA | – | – | 30.7 | 47.7
26 | UAUAUAUAGUAAGGAUAUGUAUUAAUGUUAUAAACAGAAGGUACUGACAUGAGGAUCACCCAUGUUUUAGUGUGGGCAUGUAGA | – | – | 92.1 | 131
27 | CGCCGCACCGGCCUGCGGCAGGGUCAGGAUAUACAUGAGGAUCACCCAUGUGAACGGUGCCCAAUGUAGAAGGGACGAAAAGAA | – | – | 17.8 | 39.5
28 | GCUAUCGAUGUAGGAUAUGCUAGGGAAACCCUGGCAGAAGGACAUGAGGAUCACCCAUGUCAAUGGAUGGAGAGAAGAGAUGGC | – | – | 25.6 | 74.3
29 | UUAAAUCGAAACAUGAGGAUCACCCAUGUGUUGUAAUUAAUAUAGGAUAUGUGUAUACUUUUAUGACAGAAGGAUGAUAAUACU | 21.5 | 14.4 | – | –
30 | CAGACCGGCGCAGGAUAUGUCGACAUGAGGAUCACCCAUGUAAGCCUCGUCUGGUCCGGUGUGUGACAGAAGGGUGUCGGCCAA | – | – | 13.1 | 38.1
31 | GUUUCGGGAGGAUAUGCGUGGAUUGUUCUCGUAUGGUGUCUACAUGAGGAUCACCCAUGUAGAAGGUCUGGAGC | – | – | 18 | 38.6
32 | AAAAAACAUGAGGAUCACCCAUGUAAUACAACGUCAGGAUAUUGAUUUUAUUAUGUAUUGCAAGAAGGGACUUGUA | 72.1 | 25.4 | – | –
33 | AAUAUAAGAGCUGGUAACUCAAGAACAUGAGGAUCACCCAUGUAGGAUAUCAGCACGAUAAGUGCUGAGAAGGACAUCCAGCUC | – | – | 15.3 | 19
34 | UUUUAAUAAGAGAAGGAGCACUACAUGAGGAUCACCCAUGUGUUAGUAGUUAGGAUAUUUAAUAACAUGAGGAUCACCCAUGUA | 167 | 74.2 | – | –
35 | UGAUAGGACAGAGGAUAUACGUGCUAGAGAUACUAGCUAAUAAUCCUUACAUGAGGAUCACCCAUGUAGAAGGCUGUCCUAUCU | – | – | 19.5 | 45.5
36 | AGAGCCUCGUGAGGAUAUACAUGAGGAUCACCCAUGUAAAUGAAUGAACGGAGGAAACUCCGAAUGUAGAAGGCACGAGGCUCA | – | – | 27.9 | 166
37 | CCACGUCCCAUUAACAUGAGGAUCACCCAUGUCAAAAGACAUGAGGAUAUGGUACCUAAUUGGUACCAGAAGGCAUGGACGUGG | 691 | 114 | – | –
38 | CAUUAAUUCAUUAUAGUAAUUAUACAGGAUAUGUUACAUGAGGAUCACCCAUGUAUUCAUGGUAUACAGAAGGGUAAUACUAGA | – | – | 12.6 | 13.9
39 | AGGUCGUGAGGAUAUCGUCCCGUGAGCAGUAGUUGCGCGGGUGAGAAGGCACAUGAGGAUCACCCAUGUCAUCC | – | – | 24.9 | 74.4
40 | CACUCAGGCACAUGAGGAUCACCCAUGUCCCGGAAGCCGAGACAGGAUAUGUGCCUCGAAUGUGCACAGAAGGGUCUACUAUAU | 226 | 180 | – | –
41 | UGAGUGCUGCGAGGAUAUACAUGAGGAUCACCCAUGUAAAUGUGUGAGGCUUUGCCUCACACAAUGUAGAAGGCGCAGUACUCU | – | – | 14.5 | 17.2
42 | GGCACACAUGAGGAUCACCCAUGUGAGGAUAUGUUAGUUUCGGCCAAAGCCGAAAUUAACAGAAGGCACAUGCC | – | – | 14.9 | 26.4
43 | ACAUGAGGAUCACCCAUGUGAUGAUCUUCCAUGUCAUAUUUCAGAAGGCACGCAUCUUUAAUGAGUGAGGAUAUGGAAUAUGCG | – | – | 674 | 410
44 | GACCGCGAGGGAGGAUAUGGAGCCUUAUUGGCUCCAGAAGGUCCAUAAGGGACAUGAGGAUCACCCAUGUGGGUUGAAGCGGUC | 155 | 57.2 | – | –
45 | UUUGUAAUGUCAGGAUAUUUUAUAAGUCAUACUGAAGAAGGGAUAAUUAUACUCAUGUACAUGAGGAUCACCCAUGUUAAAUAU | 43.6 | 33.6 | – | –
46 | UGGUUGUGAGGAUAUCCAAUAUAUGACAUGAGGAUCACCCAUGUUUCCACUCGUACCUCCGGAGAAGGCACUUGGU | – | – | 33.4 | 28.4
47 | GCAUGCGUUCGAGGAUAUCGGUGAGAAACGGAACGAGAAGGCGAUCGAAUGUCUCAUAUUAUGAACAUGAGGAUCACCCAUGUA | 514 | 131 | – | –
